Source: PubChem (Sanford-Burnham Center for Chemical Genomics)
Rows were chosen to be rich in hits. Some 2.5% of all compounds tested hit in one or more screens of this group.
SENP8 block-1: human SENP8 protease inhibitors, primary screen, biochemical, fluorescence, Nedd8 protein substrate, uHTS; 0.64% of 360,000 active; recombinant SENP8; AID 602440, 2012; inhibition, % at 20 µM; Sentrin-specific protease 8 (Homo sapiens), Q96LD8; in the data active means inhibition mostly above about 40%, no sharp cut-off; inactive means mostly below about 27%
Target sequence (Q96LD8 whole entry, looked up): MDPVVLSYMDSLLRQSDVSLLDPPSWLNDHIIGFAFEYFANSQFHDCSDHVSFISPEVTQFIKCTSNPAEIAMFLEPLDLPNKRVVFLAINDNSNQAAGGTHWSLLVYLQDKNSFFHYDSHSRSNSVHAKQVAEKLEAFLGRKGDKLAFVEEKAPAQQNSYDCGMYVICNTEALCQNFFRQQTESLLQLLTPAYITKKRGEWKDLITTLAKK
SENP6 block: SENP6 protease inhibitors, primary screen, biochemical, luminescence, uHTS; Sentrin-specific protease 6 (Homo sapiens), Q9GZR1; Recombinant SENP6 catalytic domain, aminoluciferin luminescence; inhibition, % at 10 µM; 1.8% of 330,000 active; AID 2599, 2010;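 active means inhibition above about 50% at the single tested dose, limit read from the data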
SENP7 block: SENP7 protease inhibitors, primary screen, biochemical, luminescence, uHTS; Sentrin-specific protease 7 (Homo sapiens), Q9BQF6; recombinant SENP7, Z-RLRGG-aminoluciferin luminescence, 40 min; inhibition, % at 5 µM; 1.5% of 330,000 active; AID 434973, 2010;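 active means inhibition above about 50% at the single test dose, limit read from the data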
Target sequence (Q9BQF6 706-1050 limits assumed): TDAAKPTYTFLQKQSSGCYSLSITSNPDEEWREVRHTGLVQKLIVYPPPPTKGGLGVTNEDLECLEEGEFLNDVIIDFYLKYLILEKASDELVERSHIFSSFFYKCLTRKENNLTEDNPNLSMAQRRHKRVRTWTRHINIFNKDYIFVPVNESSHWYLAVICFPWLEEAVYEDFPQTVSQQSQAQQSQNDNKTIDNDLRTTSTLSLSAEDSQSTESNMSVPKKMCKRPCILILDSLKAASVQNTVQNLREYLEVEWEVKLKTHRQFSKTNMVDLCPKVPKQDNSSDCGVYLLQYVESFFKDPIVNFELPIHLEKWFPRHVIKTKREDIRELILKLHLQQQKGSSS
SENP1 FRET inh: human SENP1 catalytic domain inhibitors, primary screen, biochemical, FRET, uHTS; recombinant SENP1 catalytic domain, CyPet-SUMO1-YPet FRET cleavage; inhibition, % at 10 µM; 0.21% of 360,000 active; AID 624204, 2012;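 active means inhibition at least 30% at 10 µM, raw YFP signal under a set limit, fluorescence ratio 0.5 to 1.5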
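material = recombinant human SENP1 catalytic domain, His6-tagged | quantity = 20 pM enzyme | reagent = 25 nM SUMO1 FRET substrate | compound dosing = 10 µM single point, 0.5% DMSO | timing = 50 min enzyme reaction, room temperature, light-protected | detection = FRET, CFP and YFP emission | control set = no-enzyme low, enzyme-DMSO high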
SENP8 block-2: SENP8 protease inhibitors, primary screen, biochemical, luminescence | Sentrin-specific protease 8 (Homo sapiens), Q96LD8 | purified SENP8, Z-RLRGG-aminoluciferin cleavage | inhibition, % at 10 µM | 1.2% of 330,000 active | AID 2540, 2010; in the data active means inhibition above about 50%
SENP8 confirm: SENP8 protease inhibitors, retest, confirmation, biochemical, luminescence, single concentration | shares compounds with SENP7 block | Recombinant SENP8, Z-RLRGG-aminoluciferin luminescence, 60 min | inhibition, % at 12.5 µM | 40% of 6,200 active;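 active means mean inhibition across replicates above about 50%, limit read from the data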
SENP6 conf: SENP6 protease inhibitors, confirmation, biochemical, luminescence, single concentration; shares compounds with SENP7 block; recombinant SENP6, Z-RLRGG-aminoluciferin luminescence; inhibition, % at 12.5 µM; 58% of 6,200 active
SENP7 confirm: SENP7 protease inhibitors, retest, confirmation, biochemical, luminescence, single concentration; 69% of 6,200 active; inhibition, % at 12.5 µM; recombinant SENP7, Z-RLRGG-aminoluciferin luminescence, 40 min; shares compounds with SENP7 block
Casp3 select: caspase-3 protease inhibitors, confirmation, selectivity assay for SENP inhibitor project, biochemical, single concentration; shares compounds with SENP7 block; purified caspase-3, Z-DEVD-aminoluciferin luminescence, 60 min; inhibition, % at 12.5 µM; 60% of 6,200 active; AID 488918, 2010;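 active means mean inhibition above about 50%, limit read from the data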
Luc interf: interferes with luciferase luminescence in SENP counter-screen; 39% of 6,200 active; inhibition, % at 12.5 µM; Pre-incubated SENP8/Z-RLRGG-aminoluciferin, luciferase luminescence interference; shares compounds with SENP7 block;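 active means mean inhibition above about 50% when retested at one dose, limit read from the data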
Numbers stand for hits; - = inactive; . = no result given.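 How the source made its calls, unless noted: active means mean inhibition above about 50% in the one-dose retest (limit read from the data); inactive means the rest.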

SMILES	SENP8 block-1	SENP6 block	SENP7 block	SENP1 FRET inh	SENP8 block-2	SENP8 confirm	SENP6 conf	SENP7 confirm	Casp3 select	Luc interf
CC1CCN(CCC(=O)Nc2ccc(F)c(F)c2)CC1	-	-	-	-	-	.	.	.	.	.
CC1CCN(C(=O)CSc2nc(C(C)C)nc3c2c(=O)n(C)c(=O)n3C)CC1	-	-	-	-	-	.	.	.	.	.
O=[N+]([O-])c1ccc(O)c(/C=N/Nc2nc3ccccc3[nH]2)c1	-	-	-	-	-	.	.	.	.	.
Cc1ccc(NC2=CC(=O)C(=O)c3ccccc32)c(C)c1	-	51	-	-	-	-	-	-	-	-
CCN1CCN(C2=C(NS(=O)(=O)c3ccc(Br)cc3)C(=O)c3ccccc3C2=O)CC1	-	64	-	-	-	-	-	-	-	-
COc1cc(C(=O)OCc2csc(CC(=O)Nc3ccccc3C)n2)ccc1OCC(C)C	-	-	-	-	-	.	.	.	.	.
Clc1ccc(-c2csc(-c3ccno3)n2)cc1	-	-	58	-	-	-	-	-	-	-
CC(C)(C)c1ccc(CC(=O)N2CCC2(C)C(=O)NS(=O)(=O)c2cccs2)cc1 (centres undefined)	-	.	.	-	.	.	.	.	.	.
COc1ccc(OC)c(/C=N/NC(=O)c2c(C)nc3ccc(C)cn23)c1	-	-	-	-	-	.	.	.	.	.
Cc1cc(-c2ccc3c(c2)COc2c4ccccc4nn2-3)on1	-	93	-	-	86	-	-	-	-	-
C=CC(=O)Nc1cccc(Nc2nc(N[C@H]3CC[C@H](N(C)C)CC3)nc3c2ncn3C(C)C)c1	-	.	.	-	.	.	.	.	.	.
Cc1nc(C)c(-c2ccccc2)c(=O)[nH]1	-	-	-	-	-	.	.	.	.	.
O=C(CSc1nnc(CNC(=O)c2ccco2)o1)Nc1cccc(F)c1	-	-	-	-	-	.	.	.	.	.
Cn1c(SCc2ccc(C#N)cc2Cl)nc2ccccc21	-	75	80	-	69	-	76	57	-	-
Nc1ccc2cc3[nH]c4cc(N)ccc4c3nc2c1	-	.	.	-	.	.	.	.	.	.
Cc1nn(CCCC(=O)NC2CCC(C)CC2)c(=O)c2nn(-c3ccccc3)c(C)c12 (centres undefined)	-	-	-	-	-	.	.	.	.	.
O=C(Nc1ccc(NC(=O)c2cccc([N+](=O)[O-])c2)cc1)c1cccc([N+](=O)[O-])c1	-	-	-	-	-	.	.	.	.	.
COc1cccc(C(c2c(C)[nH]n(-c3ccccc3)c2=O)c2c(C)[nH]n(-c3ccccc3)c2=O)c1O	54	57	56	-	-	-	-	-	-	-
COc1cccc(C(=O)Nc2nnc(-c3ccccc3)s2)c1OC	-	78.9	55.4	-	57.1	-	-	64.5	61.2	-
Cc1nc(NC(=O)c2ccccc2)sc1-c1csc(NCc2ccccc2)n1	-	80	75	-	64	-	-	-	-	-
c1c2c(cc3sc(N4CCCCC4)nc13)OCO2	-	101	99	-	96	97	99	103	98	95
CCn1c(SCC(=O)O)nnc1-c1ccccc1	-	-	-	-	-	.	.	.	.	.
N#Cc1ccc(C(=O)Nc2nnc(-c3ccccn3)o2)cc1	-	69	58	-	51	64	60	89	86	56
O=C(Nc1cc(C(F)(F)F)ccc1Cl)C(Sc1nnc(-c2cccs2)o1)c1ccccc1 (centres undefined)	-	81.4	-	-	75.7	-	-	-	-	-
O=C(Nc1ccc(N2CCCCC2)cc1)c1ccc(F)cc1	-	78.9	83.2	-	67.9	-	-	-	-	-
SMILES	SENP8 block-1	SENP6 block	SENP7 block	SENP1 FRET inh	SENP8 block-2	SENP8 confirm	SENP6 conf	SENP7 confirm	Casp3 select	Luc interf
CC(C)c1ccc(NC(=O)COC(=O)C2CCCCC2)cc1	-	-	-	-	-	.	.	.	.	.
CC(C)C1Nc2ccc(C(=O)NC3CCCCC3)cc2NC1=O (centres undefined)	-	-	-	-	-	.	.	.	.	.
C/C(Cl)=C\Cn1c(O)c(N=NC(N)=S)c2cc(Br)ccc21	-	-	-	-	-	.	.	.	.	.
O=c1[nH]c(C(Cl)(Cl)Cl)nc2ccc3ccccc3c12	-	88	-	-	74	-	71	80	60	-
Cc1cccc(NC(=O)c2cc3ccccc3oc2=O)c1	-	88	97	-	64	-	-	-	-	-
CS/C(N)=N/N=C/c1cc(C)ccc1O	-	-	63	-	54	-	60	85	64	66
CCCc1nn(C)c(C(=O)Nc2ccc3ccccc3c2)c1Cl	-	52.0	-	-	-	-	-	-	-	-
COc1cc(/C=N/O)ccc1OCc1ccc(Cl)cc1	.	75	59	.	-	64	64	86	-	68
COc1ccc(NS(=O)(=O)N2CCCCC2)cc1	-	.	.	-	.	.	.	.	.	.
COc1cc(/C=C2/C(=O)N(c3cccc(Br)c3)N=C2C)cc(OC)c1O	61	-	54	-	-	-	-	-	-	-
O=C1c2ccccc2C(=O)C1c1ccc(Cl)cc1	-	82	-	-	77	89	92	99	89	88
C(=N\Nc1nc(-c2ccccc2)cs1)/c1cccs1	-	64	-	-	-	63	65	88	-	-
O=c1oc(C2(O)CCCCC2)cc2ccc(-c3ccc4[nH]ccc4c3)cc12	-	-	53	-	-	-	-	-	-	-
